Measurements from the EternaBench riboswitch data.

Test system: MS2 coat protein
Test: apparent Kd, MS2 coat protein; higher = weaker binding; RNA-MaP array; FMN 200 µM where present
In short: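 Binding was read on Illumina sequencing-chip clusters where stalled E. coli RNA polymerase had transcribed each design. A titration of SNAP-549-labelled MS2 coat protein began at 0.7 or 1.5 nM and doubled to 3 µM, once without ligand and once with constant ligand, in 100 mM Tris-HCl pH 7.5, 80 mM KCl, 4 mM MgCl2, BSA, DTT, yeast tRNA and Tween-20. The apparent Kd is the median of filtered per-cluster binding-curve fits, based on green signal normalised to red-channel RNA signal and control-cluster median Fmax.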

[1] = designed as: OFF switch for flavin mononucleotide, no ligand
[2] = ligand present: flavin mononucleotide, designed as: OFF switch for flavin mononucleotide
[3] = designed as: ON switch for flavin mononucleotide, no ligand
[4] = ligand present: flavin mononucleotide, designed as: ON switch for flavin mononucleotide

Sequence	apparent Kd [1]	apparent Kd [2]	apparent Kd [3]	apparent Kd [4]
UGUCAUAUAUAGAAGGGUAGUAGGGUAUUACAUGAGGAUCACCCAUGUAUUAUAGGAUAUGUGUAUAGUUUUUAUUCAAGUAUA	0.0228 µM	0.017 µM		
AAAACAUGAGGAUCACCCAUGUUUAGAUCGGUCGAUAGAGGUGAGGAUAUACUAAGUUAAGGCUGGUAGAAGGCACUGGGUACA			0.0624 µM	0.042 µM
GUGCACAUUCGAGGAUAUCGGAGAGGACUCCUUCGAGAAGGCGAUUCGUGCCGUGUUAUUCUGGACAUGAGGAUCACCCAUGUG			0.045 µM	0.0287 µM
GUACUGUAGUGAGGAUAUACGAGAUCGAUAGAUCGGCGAUCCAUUUAUACAUGAGGAUCACCCAUGUAGAAGGCACUUCAGUAC	0.00562 µM	0.0566 µM		
UUGGGUCGGGAGGAUAUUCGGGCUCAUGGGCUUGGAGAAGGCUCGACAUGAGGAUCACCCAUGUAAGUGUACUU	0.153 µM	0.542 µM		
CGCUCUAUAUAUUUGGCAAGUAUCAGAAGGCGUUACAUGAGGAUCACCCAUGUUUUGAAUAGUAACGAGGAUAUGAUAUGAGCG	0.022 µM	0.0242 µM		
CACCGUUACACAGGAUAUCUUACAUGAGGAUCACCCAUGUAAUAAAUGAGAAUUUCGAAUGUAUUAGAGAAGGGUGGAAUCGGC	0.0377 µM	0.0902 µM		
GAAUAUUCGUUGUACAUGAGGAUCACCCAUGUGACUUGACAUGAGGAUAUGGAUUCUAAUUGGAUCCAGAAGGCAUGAAUAUUC			0.122 µM	0.0315 µM
UAGGUACAUGAGGAUCACCCAUGUGGGUCGGUCACAGGAUAUCGCCGUGGGCCCAGGCGGCGAGAAGGGUGCCGGU			0.277 µM	0.0348 µM
CUAUAUAAUACCUCAUGUACAUGAGGAUCACCCAUGUUAACUUAGGAUAUAUUUAUAUUAAUAGAGUAGAAGGAAGUACUAUUG	0.0274 µM	0.0212 µM		
AAGUAGAUCCGAGGAUAUACAUUGCGGAAACGCAACAUGAGGAUCACCCAUGUAGAAGGCGGAUCUACAGGUACUAAAGUACCA	0.01 µM	0.017 µM		
CAUGUACGUGAGGAUAUGGUGGCGACGAGCCGGCUAGAAGGCACAACAUGAGGAUCACCCAUGUCUUGGAUCUA	0.114 µM	0.374 µM		
AGUGUCAUCGAGAAGGCCUCAACAUGAGGAUCACCCAUGUUGUAAUAUGGGAGGAUAUCGAUGAUACAGCUACGUUUCGUAGCC			0.0195 µM	0.00591 µM
AAGUCACAUGAGGAUCACCCAUGUCGUAAACGAUGAGGAUAUAGGAAAAAAAAAAAAAAACUAGAAGGUAUAACAA			0.0693 µM	0.0691 µM
CCACGUCCCAUUAACAUGAGGAUCACCCAUGUCAAAAGACAUGAGGAUAUGGUACCUAAUUGGUACCAGAAGGCAUGGACGUGG			0.691 µM	0.114 µM
AUAGGCCUAGGAUAUACAUGAGGAUCACCCAUGUUAAUAAUUCGAUCAUGAUAAACGUGUAGAAGGAGGAAUAA	0.0329 µM	0.0369 µM		
AAGUUUGUACGAGGAUAUCAGUUGUUUCUAAAUUCAACAUGAGGAUCACCCAUGUAACAAUGGAGUGAGAAGGCGUGUGGGCAA			0.74 µM	0.554 µM
GAGUGUACGGAGGAUAUGUUAUACGAUGACCGAACAGAAGGCCGAACAUGAGGAUCACCCAUGUGUCUUCUAGG	0.016 µM	0.0228 µM		
UCGGCGCGAGGAUAUGCGGCUGCUGCUUCGGGCCGUGGCGUACAUGAGGAUCACCCAUGUAGAAGGCGCGCCGC	0.0131 µM	0.0141 µM		
GUGCCUUGGAAGAAGGCCGUAUGCAAAGCAUACGGAGGAUAUUCAUACCGGAAACGGACAUGAGGAUCACCCAUGUGGCACAAA			0.013 µM	0.00624 µM
GGGUGACAUGAGGAUCACCCAUGUCAGGAUAUGAUACUAUGUACUUCGGUACAUAGUAUCAGAAGGGACAUCCC	0.0484 µM	0.158 µM		
CAGCAGUGUAAGAAGGCUGCUCCGAUAAGGAGCAGAGGAUAUUACAUGAGGAUCACCCAUGUAUGAACCAAUAGCUGAAAUAAA	0.00912 µM	0.0853 µM		
CUUAUGUGAGGAUAUGGUGUUGGCCACAGGAAAAAGAUUCUCCAGAAGGCACAUGAGGAUCACCCAUGUAGUGA	0.0513 µM	0.12 µM		
AAUAACAGAGGAUAUACUGUUUUAUGUGUUUGUUAUUUUAAACAUGAGGAUCACCCAUGUAGAAGGCUGAGUAA	0.0274 µM	0.027 µM		
GACUGACGAGGAUAUACAUGAGGAUCACCCAUGUAAGAUCAGCGACUUCGGUCGCAAUGUAGAAGGCGUCAGUC	0.0282 µM	0.326 µM		
CUUAUGUGAGGAUAUCAGUAGUAAUACAAUAGUAUUACUACUGAGAAGGCACAUGAGGAUCACCCAUGUUCUUC	0.134 µM	0.0369 µM		
UGAUCGAGAGAUCUUAGAUUCUGGUAGGAUAUACAUUAUAAAAGCUUUACAUGAGGAUCACCCAUGUAGAAGGACUAGAGUCUA		0.00792 µM		
CGUCCUCUAGUUAGGAUAUUGUCUCGGAUACGAAACAAGAAGGGACAUGAGGAUCACCCAUGUAAUGAGGACGA	0.0292 µM	0.0282 µM		

Sequence	apparent Kd [1]	apparent Kd [2]	apparent Kd [3]	apparent Kd [4]
UCGUACAUUCGAGGAUAUCGGUGAUAUAUAUUACGAGAAGGCGAUUGUUUGUUUUACGCCUUAGACAUGAGGAUCACCCAUGUA			0.0777 µM	0.0552 µM
CGAUGGCAUGUAGGAUAUCGAGCUCAAAGAGCUCGAGAAGGACAUGAGGAUCACCCAUGUCCUCACAGACAGUGAGGGCUAUCG	0.0223 µM	0.0547 µM		
CUAUUCCGAGGAUAUACAUGAGGAUCACCCAUGUCGGGCCUCUGCGUUUAGCGCGUAAGUAGAAGGUGGGUUUC	0.031 µM	0.0329 µM		
UUUUAACAUGAGGAUCACCCAUGUGAGGAUAUCGAAAUUUAUAUUAAUAUUAAUUUAACGAGAAGGCACAUUUU	0.101 µM	0.0937 µM		
GCUGCCGCUGCAGGAUAUCAGCACGUGUAGUGCUGAGAAGGGCACAUGAGGAUCACCCAUGUGAUCAAUUAAUAAGCGUGCAGC	0.00686 µM	0.0165 µM		
UGGUGAAGUGUAGGAUAUGGAGAUGGGUUUUGGCCAGAAGGACAUGAGGAUCACCCAUGUGGUAGAGGGUUGGUGGUAGCUCGU	0.0624 µM	0.0498 µM		
UGGUUGUGAGGAUAUCCAAUAUAUGACAUGAGGAUCACCCAUGUUUCCACUCGUACCUCCGGAGAAGGCACUUGGU	0.0334 µM	0.0284 µM		
CGCGAUAGCAUAGGAUAUUGAUACAUGAGGAUCACCCAUGUCAACCAUGAAGCUCGAAUUGUUGACAAGAAGGAUGAGGUCGCG			0.0813 µM	0.0553 µM
GAUAUAGUUGAGAAGGGAAGGGCACAGUCCUCUCUAAAACUACAUGAGGAUCACCCAUGUGGCUUUCAGGAUAUCAGCGCUAAA	0.0225 µM	0.109 µM		
AAUAAACUCACAGGAUAUAGCAGAGGUCGCCUGAACUUACAGGCGACUAUGCUAGAAGGGUGACCACAUGAGGAUCACCCAUGU			0.974 µM	0.17 µM
AGAAACUACGAGAAGGACAUGAGGAUCACCCAUGUAACCACUUAGUGGAAUGUAGGAUAUCGUAGUUUCAGGAUCGUGAGAUCA	0.00691 µM	0.00958 µM		
CUCAUGUGAGGAUAUGUGAUCAACCUUCUGUAUAGAUGAUGACAGAAGGCACAUGAGGAUCACCCAUGUAGAUC	0.0689 µM	0.0571 µM		
UGAGUGCUGCGAGGAUAUACAUGAGGAUCACCCAUGUAAAUGUGUGAGGCUUUGCCUCACACAAUGUAGAAGGCGCAGUACUCU	0.0145 µM	0.0172 µM		
AAAACACAUGAGGAUCACCCAUGUGAGGAUAUGUCCAUGCUCGGCAAACCGGGCAUGGACAGAAGGCACAUAAA	0.045 µM	0.0467 µM		
CUGGAAUACAGACAUGAGGAUCACCCAUGUUUAAGGGAAGCACAGGAUAUGUCGACGCACCAUAGACAGAAGGGUGACUUGCUU			0.0494 µM	0.0248 µM
UAACAUGUCCGAGGAUAUCUGGAAACAUUUUCAAGAGAAGGCGGACAUGAGGAUCACCCAUGUCUCUCCUCAUCAAAUCCAAGU	0.0089 µM	0.0423 µM		
UACGCCAGUGAGAAGGCAUGUUCACAUGAGGAUCACCCAUGUAUACUCAUGAGGAUAUCAAAUGCGGACCAAAAUAAAAUUUGA			0.313 µM	0.0222 µM
CCGGAAUUACAGGAUAUAGGAGUCGAUAGACACCUAGAAGGGUAGACAUGAGGAUCACCCAUGUGUCCUACCGG	0.273 µM	0.182 µM		
UGAGAGUGAGGAUAUACGUCGCUGGUCCCGAUGGACGCAUGACAUGAGGAUCACCCAUGUAGAAGGCAUUUCCC	0.0338 µM	0.128 µM		
AGUAAGAUGCAGAAGGUGUCAGCGAGAGCUGCGACAUGAGGAUCACCCAUGUGUCGGUGACGACGCAAGGAUAUGCAUCUUACA			0.138 µM	0.0566 µM
GGCUUCUUCACAGGAUAUGGUUUUUUAAGUAUACAUGAGGAUCACCCAUGUCCAGAAGGGUGAGGGUUCGGCGUGCGGUGUCGG			0.384 µM	0.0427 µM
AGAGCCUCGUGAGGAUAUACAUGAGGAUCACCCAUGUAAAUGAAUGAACGGAGGAAACUCCGAAUGUAGAAGGCACGAGGCUCA	0.0279 µM	0.166 µM		
GGUGCAUAUGAGAAGGCGAUCAUGAAACAUGAUCGAGGAUAUCAUGUAAACAUGAGGAUCACCCAUGUAUGGGAAUAUUGCACC			0.176 µM	0.0126 µM
AAGGUGUAAGGAUAUGCUGCUCGUCACUUGCGUGAUGAGUAGCAGAAGGUACAUGAGGAUCACCCAUGUAAAAA	0.0279 µM	0.0346 µM		
AACAGCUCGUCAGGAUAUAUUUUCCUUUUAUGUAUUUAUGUACAUGAGGAUCACCCAUGUUGAUAGUAGAAGGGACGAGCUGAA	0.0138 µM	0.0344 µM		
CGCAAGUAUACAUGAGGAUACAUGAGGAUCACCCAUGUUAUCAGAAGGUACUAUUAGAGAUAGAGUAAGGAUAUGAAAUUUGUG			0.00788 µM	0.0173 µM
AAUAACAGAGGAUAUACUGUUUUAUGUAUUUAUUAUUUUAAACAUGAGGAUCACCCAUGUAGAAGGCUGAUUGA	0.0337 µM	0.0298 µM		
